Screening results deposited in PubChem BioAssay by several laboratories.
L major viab = inhibitors of Leishmania major promastigote growth; Leishmania major promastigotes, resazurin fluorescence viability; inhibition, % at 10 µM; 200,000 compounds, 9% hits; AID 1063; in the data active means inhibition above about 50%;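 further: promastigotes grown with compound for 44 hours at 28 °C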
WT yeast gro inh = growth inhibition of WT yeast, mitochondrial fusion screen; inhibition, % at 10 µM; 190,000 compounds, 2.1% hits; mitochondrial fusion phenotypic screen, WT strain; in the data active means inhibition above about 58%; tested in S. cerevisiae
PMI act hi M6P = PMI (human) activation, high substrate; P34949; coupled PMI enzyme assay, resazurin fluorescence, 20 min; active compounds read high; 1 = untreated enzyme, 0 = substrate-free blank; activation factor at 20 µM; 190,000 compounds, 0.34% hits; AID 1216;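 active means activation factor of 2 or more at 20 µM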
Target sequence (P34949 whole entry, looked up): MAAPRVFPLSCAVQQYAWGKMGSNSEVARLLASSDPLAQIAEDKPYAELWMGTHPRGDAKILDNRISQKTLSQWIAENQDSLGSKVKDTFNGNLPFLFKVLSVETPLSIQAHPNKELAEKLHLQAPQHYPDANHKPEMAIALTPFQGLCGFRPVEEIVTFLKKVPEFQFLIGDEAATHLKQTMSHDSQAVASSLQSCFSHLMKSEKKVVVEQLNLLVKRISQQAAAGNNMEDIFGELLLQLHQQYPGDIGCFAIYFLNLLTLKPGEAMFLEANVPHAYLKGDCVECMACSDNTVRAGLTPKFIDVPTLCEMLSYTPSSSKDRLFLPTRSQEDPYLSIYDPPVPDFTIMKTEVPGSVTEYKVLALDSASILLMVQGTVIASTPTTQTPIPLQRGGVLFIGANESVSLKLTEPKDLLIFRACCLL
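Test system: Human PMI in coupled enzyme assay | Input: 15 ng/mL PMI | Medium: HEPES-buffered pH 7.4 with magnesium and detergent | Compound: One concentration, 20 µM, in 1% DMSO | Incubation: Enzyme reaction with compound 20 min at room temperature | Detection: Diaphorase-driven resazurin-to-resorufin fluorescence, excitation 544, emission 590 nm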
PMI act = increases human mannose-6-phosphate isomerase activity; 190,000 compounds, 0.005% hits; P34949; purified human PMI, coupled resazurin fluorescence, 20 min; active compounds read high; 1 = vehicle control, 0 substrate-free wells; AID 1214; activation factor at 20 µM;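 active means activation factor of 2 or more at 20 µM, relative to plate controls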
Diaph act CS = activates diaphorase or chemically reduces, flagging diaphorase assay artifacts | Diaphorase/resazurin coupled assay, resorufin fluorescence, 16 min; active compounds read high; 1 = vehicle wells, 0 = NADH-free wells | activation factor at 20 µM | 190,000 compounds, 0.005% hits;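 active means diaphorase activity raised at least twofold by the compound at 20 µM; inactive means activation factor below 2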
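Assay system: bacterial diaphorase enzyme (C. kluyveri) / Input: enzyme 0.07 U/mL final / Medium: 50 mM HEPES pH 7.4 with 4.542 mM MgCl2, 0.005% Tween 20 / Doses: single compound dose of 20 µM, 1% DMSO final / Incubation: 16 min enzyme reaction, ambient temperature / Signal: fluorescence, excitation 544 nm and emission 590 nm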
A number is an active result; – = inactive; · = no result given. A selection: hits, their analogues and other compounds. The true share with any hit is near 10%.

SMILES	L major viab	WT yeast gro inh	PMI act hi M6P	PMI act	Diaph act CS
CCc1ccc(N(CC(=O)Nc2ccccc2C(=O)N2CCOCC2)S(C)(=O)=O)cc1	50.9	–	–	–	–
Cc1ccc(-c2nc3cc(Br)cnc3nc2-c2ccc(C)cc2)cc1	–	77	–	–	–
C=CCn1c(SCC(N)=O)nc2scc(-c3ccc(C)o3)c2c1=O	–	–	–	–	–
O=C(CCN1CCN(C/C=C/c2ccccc2)CC1)Nc1ccc(Cl)cc1	76	–	–	–	–
O=[N+]([O-])c1cc(-c2ccn[nH]2)ccc1Cl	–	–	–	–	–
COc1cc2c(cc1NC(=O)CSc1nc3ccccc3[nH]1)oc1ccccc12	–	64.1	–	–	–
Cc1onc(-c2ccccc2Cl)c1C(=O)Oc1cccc2cccnc12	–	–	–	–	–
O=C(O)CCC(=O)Nc1ccccc1C(=O)NCc1ccccc1	51	–	–	–	–
COCCn1c(-c2ccccc2)csc1=Nc1cccnc1	–	–	–	–	–
Cc1ccc(S(=O)(=O)c2ccc(Cl)cc2)cc1S(=O)(=O)N(C)CC(=O)O	–	–	–	–	–
C/C(=N\NC(=O)c1ccncc1)c1cc2ccccc2o1	–	–	–	–	–
O=C1S/C(=C\c2ccc(O)c([N+](=O)[O-])c2)C(=O)N1Cc1cccc([N+](=O)[O-])c1	–	86.0	–	–	–
Cc1cccc(-n2c(C)cc(C=C(C#N)C#N)c2C)c1	62	–	–	–	–
COc1ccc2[nH]c(=O)c(CN(Cc3cccs3)C(=S)Nc3cccc(C)c3)cc2c1	100	–	–	–	–
COc1cc([N+](=O)[O-])ccc1NC(=O)CCN1C(=O)C2C3CCC(C3)C2C1=O (stereo not given)	56	–	–	–	–
Clc1ccc(-c2cc3ccccc3nc2N2CCCC2)cc1	–	69.5	–	–	–
C=CCn1c(SCC(=O)N2CCc3ccccc3C2)nc2ccccc2c1=O	–	–	–	–	–
CCc1nnc(NS(=O)(=O)c2ccc(NC(=S)NC(=O)/C=C/c3ccc(C(C)C)cc3)cc2)s1	–	–	–	–	–
Cc1ccc(NC(=O)CCN2CCN(C/C=C/c3ccccc3)CC2)cc1C	87	–	–	–	–
COc1ccc(C(=O)N/C(=C\c2cccc([N+](=O)[O-])c2)C(=O)Nc2cccc(C(=O)O)c2)cc1	–	–	–	–	–
COc1cc([N+](=O)[O-])ccc1NC(=O)CSc1n[nH]c(C(C)C)n1	–	–	–	–	–
CCS(=O)(=O)N1CCN(c2ccccn2)CC1	92	–	–	–	–
O=C(N/N=C\c1ccc(-c2ccc([N+](=O)[O-])cc2)o1)c1ccc2c(c1)OCO2	–	–	–	–	–
Cc1ccc(OCc2n[nH]c(=S)n2-c2ccccc2)cc1C	–	67	–	–	–
CN(Cc1ccccc1)Cc1nc2c(c(=O)n(C)c(=O)n2C)n1Cc1ccc(F)cc1	–	–	–	–	–
SMILES	L major viab	WT yeast gro inh	PMI act hi M6P	PMI act	Diaph act CS
CC(COc1cccc2ccccc12)CN1CCN(C)CC1 (stereo not given)	83	–	–	–	–
Cc1ccc(NC(=O)C2(c3ccccc3)CC2(Cl)Cl)cc1C (stereo not given)	67	73	–	–	–
Cn1cc(CNCc2ccccc2OCC(O)CN2CCc3ccccc3C2)cn1 (stereo not given)	–	–	–	–	–
N#Cc1c(NCCN)nc(-c2ccccc2)c2c1CCCC2	85	–	–	–	–
COc1ccccc1-c1nnc(SCc2nc3ccccc3s2)n1C	–	–	–	–	–
Cc1cc(N2CCOCC2)n2nc(-c3cccc(F)c3)cc2n1	–	–	–	–	–
CCN1CCc2c(C#N)c(NCc3ccccc3)nc(N(CC)CC)c2C1	98	–	–	–	–
CCOC(=O)C1(CCc2ccccc2)CCN(C(=O)CCn2cncn2)CC1	–	–	–	–	–
Cc1ccc(C)c(S(=O)(=O)N2CCN(CC(=O)Nc3cc(C)on3)CC2)c1	–	–	–	–	–
O=C(CSc1nc2ccccc2[nH]1)Nc1nc(-c2cccc(Br)c2)cs1	–	88	–	–	–
CCN(C(=O)COc1ccc(C)nc1[N+](=O)[O-])C1CCS(=O)(=O)C1 (stereo not given)	51	–	–	–	–
Cc1ccc2nc(C)cc(Nc3ccc4c(c3)OCCO4)c2c1	100.4	–	–	–	–
N#CCC(=O)Nc1ccc(C(=O)NCC(c2ccco2)N2CCCCC2)cc1 (stereo not given)	–	–	–	–	–
Cc1cc(/C=N/NC(N)=S)c(C)n1-c1ccc(Cl)c(Cl)c1	100.4	–	–	–	–
COc1cc(SC)ccc1C(=O)NCCOc1c(C)cc(C)cc1C	–	–	–	–	–
Cc1ccc(NS(=O)(=O)c2cc(OCC(N)=O)c(C)cc2Cl)cc1	78.5	–	–	–	–
O=[N+]([O-])c1cc2c(cc1/C=N/n1c(-c3ccccn3)n[nH]c1=S)OCO2	53	–	–	–	–
COc1ccc(C2=CC(=O)CC(c3ccc(OC)cc3)C2)cc1 (stereo not given)	–	–	–	–	–
CCOC(=O)N1CCN(C(=O)CCl)CC1	–	–	–	–	–
Cc1cccc(NC(=O)C2(c3ccccc3)CC2(Cl)Cl)c1 (stereo not given)	–	–	–	–	–
CC(OC(=O)CC(NC(=O)c1ccccc1Cl)c1ccccc1)C(=O)Nc1cccc(Cl)c1Cl (stereo not given)	–	–	–	–	–
O=C(NNC(=O)c1ccc([N+](=O)[O-])cc1Cl)c1ccncc1	84	–	–	–	–
C/C(CCc1ccc2c(c1)OCO2)=N\NC(=O)c1ccccc1Br	–	–	–	–	–
N#C/C(=C\c1cccc([N+](=O)[O-])c1)c1nnc2n1CCCCC2	61	–	–	–	–
Cc1cccc(Oc2ccc(S(=O)(=O)N3CCCCC3)cc2N)c1	80	–	–	–	–
SMILES	L major viab	WT yeast gro inh	PMI act hi M6P	PMI act	Diaph act CS
CCCCN(CCCC)c1nc(OC)nc(-n2nnc(C(C)=O)c2C)n1	62.5	–	–	–	–
Cn1c(=O)c2c(nc(NCCCN3CCOCC3)n2Cc2cccc(Cl)c2)n(C)c1=O	97.7	·	–	–	–
COc1ccc(OC)c(/C=C/C(=O)N(C)CC(=O)Nc2ccc(C)cc2)c1	–	–	–	–	–
O=C(Oc1ccc(Cl)c2cccnc12)N1CCOCC1	–	–	–	–	–
COC(=O)c1cc(NC(=O)CC2C(=O)NCCN2C(=O)c2ccccc2)cc(C(=O)OC)c1 (stereo not given)	–	–	–	–	–
CCn1c2ccccc2c2cc(NC(=O)C(C)Oc3ccc(OC)cc3)ccc21 (stereo not given)	–	–	–	–	–
C=CCSc1nc2ccsc2c(=O)n1-c1cccnc1	–	–	–	–	–
Cc1cc(C)nc(NC(=NCCc2c[nH]c3ccccc23)NC(=O)Nc2ccc(Cl)c(Cl)c2)n1	98.2	–	–	–	–
Cc1ccc(-c2nc(NCc3ccco3)c3ccccc3n2)cc1	100	67	–	–	–
CCOc1ccc(Nc2cc(C)nc(-n3nc(C)cc3C)n2)cc1	90	–	–	–	–
Cc1ccc(CN2CCC(C(=O)NCCC(C)C)CC2)o1	60.2	–	–	–	–
C=COCCNC(=S)N1CCOCCOCCN(C(=S)NCCOC=C)CCOCCOCC1	–	–	–	–	–
NCCCC[C@@H](C(=O)N1CCNCC1)n1cc([C@@H](N)CO)nn1	–	–	–	–	–
